Data taken from ChEMBL document CHEMBL2069242, “Structure and activity relationship in the (S)-N-chroman-3-ylcarboxamide series of voltage-gated sodium channel blockers” (Bioorg Med Chem Lett, 2012).
Converted amounts (≈) assume the structure as drawn.

Legend:
[1] = biological target: Voltage-gated inwardly rectifying potassium channel KCNH2 (Homo sapiens, UniProt Q12809); assay: Inhibition of human ERG expressed in CHO cells by IonWorks HT assay; type: cell-based
[2] = biological target: Sodium channel protein type 5 subunit alpha (Homo sapiens, UniProt Q14524); assay: Inhibition of human NaV1.5 expressed in CHO cells by IonWorks assay; type: cell-based
[3] = Solubility of the compound; type: physicochemical
[4] = test system: Liver microsomes; assay: Intrinsic clearance in rat liver microsomes assessed per ug of protein; type: ADME, Microsome
[5] = test system: Liver microsomes; assay: Intrinsic clearance in human liver microsomes assessed per ug of protein; type: ADME, Microsome
[6] = biological target: Sodium channel protein type 9 subunit alpha (Homo sapiens, UniProt Q15858); assay: Inhibition of human NaV1.7 expressed in HEK293 cells by whole-cell voltage clamp assay; type: cell-based
Outline: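 Human NaV1.7 α-subunit stably expressed in HEK293 cells. Currents were recorded by perforated whole-cell automated planar patch clamp (IonWorks Quattro) in D-PBS external solution with 5.5 mM glucose. Cells were held at −65 mV, and a train of eight 30 ms steps to −20 mV at 3 Hz was applied. Half-log serial dilutions were made in DMSO, giving 0.3% DMSO in the recording solution.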

Chain of Voltage-gated inwardly rectifying potassium channel KCNH2 (Q12809 whole entry): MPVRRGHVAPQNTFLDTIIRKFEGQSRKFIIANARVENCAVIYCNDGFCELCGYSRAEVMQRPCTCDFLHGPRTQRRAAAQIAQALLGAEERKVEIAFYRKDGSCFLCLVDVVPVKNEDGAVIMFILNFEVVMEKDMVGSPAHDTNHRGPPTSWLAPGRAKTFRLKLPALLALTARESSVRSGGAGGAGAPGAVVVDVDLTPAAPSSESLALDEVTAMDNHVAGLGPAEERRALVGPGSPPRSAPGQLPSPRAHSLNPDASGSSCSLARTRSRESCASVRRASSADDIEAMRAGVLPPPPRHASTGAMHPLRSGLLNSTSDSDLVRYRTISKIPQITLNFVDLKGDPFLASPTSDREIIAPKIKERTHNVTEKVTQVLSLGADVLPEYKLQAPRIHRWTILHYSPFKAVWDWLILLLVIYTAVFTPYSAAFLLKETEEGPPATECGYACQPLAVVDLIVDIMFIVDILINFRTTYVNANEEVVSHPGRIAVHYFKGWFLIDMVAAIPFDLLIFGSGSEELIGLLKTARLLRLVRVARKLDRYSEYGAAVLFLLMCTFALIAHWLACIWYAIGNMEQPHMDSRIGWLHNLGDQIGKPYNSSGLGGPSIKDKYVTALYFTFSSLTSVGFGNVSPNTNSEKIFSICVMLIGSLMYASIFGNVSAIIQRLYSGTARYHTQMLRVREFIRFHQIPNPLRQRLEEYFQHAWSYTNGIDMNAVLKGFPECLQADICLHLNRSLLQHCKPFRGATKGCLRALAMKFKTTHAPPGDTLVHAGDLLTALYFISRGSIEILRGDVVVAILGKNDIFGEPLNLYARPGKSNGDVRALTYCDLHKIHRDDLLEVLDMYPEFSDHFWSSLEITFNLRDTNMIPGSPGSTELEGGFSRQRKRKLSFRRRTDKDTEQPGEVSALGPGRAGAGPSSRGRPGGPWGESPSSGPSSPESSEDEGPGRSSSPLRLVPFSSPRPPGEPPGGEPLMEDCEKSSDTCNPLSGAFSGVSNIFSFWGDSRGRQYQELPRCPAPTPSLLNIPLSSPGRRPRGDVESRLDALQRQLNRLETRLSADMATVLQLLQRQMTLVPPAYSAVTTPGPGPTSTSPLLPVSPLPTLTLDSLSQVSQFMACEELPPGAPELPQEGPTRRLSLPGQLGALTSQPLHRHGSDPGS
Chain of Sodium channel protein type 5 subunit alpha (Q14524 whole entry): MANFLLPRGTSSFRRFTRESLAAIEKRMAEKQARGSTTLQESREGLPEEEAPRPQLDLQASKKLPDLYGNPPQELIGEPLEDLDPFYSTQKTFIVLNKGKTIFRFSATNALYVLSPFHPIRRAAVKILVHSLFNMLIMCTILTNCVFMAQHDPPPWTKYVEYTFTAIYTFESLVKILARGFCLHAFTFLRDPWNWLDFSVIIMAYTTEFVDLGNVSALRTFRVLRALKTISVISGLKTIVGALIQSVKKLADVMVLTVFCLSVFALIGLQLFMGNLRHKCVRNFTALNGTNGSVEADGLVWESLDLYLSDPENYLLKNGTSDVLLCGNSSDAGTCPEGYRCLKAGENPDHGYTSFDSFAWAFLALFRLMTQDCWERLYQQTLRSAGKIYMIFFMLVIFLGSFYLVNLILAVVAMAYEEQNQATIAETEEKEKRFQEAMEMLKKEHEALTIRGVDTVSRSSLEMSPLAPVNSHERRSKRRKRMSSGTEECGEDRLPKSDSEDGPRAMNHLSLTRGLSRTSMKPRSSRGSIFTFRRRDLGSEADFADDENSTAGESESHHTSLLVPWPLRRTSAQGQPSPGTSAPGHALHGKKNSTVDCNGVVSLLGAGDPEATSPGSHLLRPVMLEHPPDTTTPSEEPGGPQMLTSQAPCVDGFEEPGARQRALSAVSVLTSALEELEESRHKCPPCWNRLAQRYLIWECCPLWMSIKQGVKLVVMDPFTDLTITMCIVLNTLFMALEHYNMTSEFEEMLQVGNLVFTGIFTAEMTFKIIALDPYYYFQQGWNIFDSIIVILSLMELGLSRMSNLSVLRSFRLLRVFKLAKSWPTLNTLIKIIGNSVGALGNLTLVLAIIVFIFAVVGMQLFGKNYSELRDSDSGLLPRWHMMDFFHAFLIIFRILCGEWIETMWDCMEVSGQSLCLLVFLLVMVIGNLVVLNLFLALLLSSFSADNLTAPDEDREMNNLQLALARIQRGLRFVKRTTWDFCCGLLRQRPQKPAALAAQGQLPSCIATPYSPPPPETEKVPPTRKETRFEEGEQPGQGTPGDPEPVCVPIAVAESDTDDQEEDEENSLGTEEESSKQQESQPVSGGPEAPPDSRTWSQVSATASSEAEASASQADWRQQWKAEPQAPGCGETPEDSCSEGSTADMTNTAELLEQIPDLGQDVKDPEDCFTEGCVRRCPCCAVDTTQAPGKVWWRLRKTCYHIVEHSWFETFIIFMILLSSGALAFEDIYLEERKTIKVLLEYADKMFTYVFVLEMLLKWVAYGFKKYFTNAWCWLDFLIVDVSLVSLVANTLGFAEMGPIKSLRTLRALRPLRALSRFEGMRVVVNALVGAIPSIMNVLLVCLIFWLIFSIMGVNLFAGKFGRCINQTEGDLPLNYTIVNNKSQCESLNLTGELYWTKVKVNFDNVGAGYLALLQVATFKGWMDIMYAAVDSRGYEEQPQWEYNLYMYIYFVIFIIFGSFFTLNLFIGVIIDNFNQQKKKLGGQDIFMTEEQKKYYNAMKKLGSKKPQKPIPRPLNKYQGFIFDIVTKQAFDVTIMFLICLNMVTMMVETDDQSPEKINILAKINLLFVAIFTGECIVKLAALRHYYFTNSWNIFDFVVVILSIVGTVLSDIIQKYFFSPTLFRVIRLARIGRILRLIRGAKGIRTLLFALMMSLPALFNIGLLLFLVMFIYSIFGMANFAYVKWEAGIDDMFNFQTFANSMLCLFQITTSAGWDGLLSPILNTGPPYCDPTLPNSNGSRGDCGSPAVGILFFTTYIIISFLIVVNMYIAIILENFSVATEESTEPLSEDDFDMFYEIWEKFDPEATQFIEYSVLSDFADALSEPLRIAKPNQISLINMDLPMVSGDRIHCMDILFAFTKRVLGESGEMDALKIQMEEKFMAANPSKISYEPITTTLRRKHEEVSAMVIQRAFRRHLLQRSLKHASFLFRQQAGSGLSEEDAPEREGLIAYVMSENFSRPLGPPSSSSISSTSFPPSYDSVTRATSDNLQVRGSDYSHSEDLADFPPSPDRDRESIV
Chain of Sodium channel protein type 9 subunit alpha (Q15858 whole entry): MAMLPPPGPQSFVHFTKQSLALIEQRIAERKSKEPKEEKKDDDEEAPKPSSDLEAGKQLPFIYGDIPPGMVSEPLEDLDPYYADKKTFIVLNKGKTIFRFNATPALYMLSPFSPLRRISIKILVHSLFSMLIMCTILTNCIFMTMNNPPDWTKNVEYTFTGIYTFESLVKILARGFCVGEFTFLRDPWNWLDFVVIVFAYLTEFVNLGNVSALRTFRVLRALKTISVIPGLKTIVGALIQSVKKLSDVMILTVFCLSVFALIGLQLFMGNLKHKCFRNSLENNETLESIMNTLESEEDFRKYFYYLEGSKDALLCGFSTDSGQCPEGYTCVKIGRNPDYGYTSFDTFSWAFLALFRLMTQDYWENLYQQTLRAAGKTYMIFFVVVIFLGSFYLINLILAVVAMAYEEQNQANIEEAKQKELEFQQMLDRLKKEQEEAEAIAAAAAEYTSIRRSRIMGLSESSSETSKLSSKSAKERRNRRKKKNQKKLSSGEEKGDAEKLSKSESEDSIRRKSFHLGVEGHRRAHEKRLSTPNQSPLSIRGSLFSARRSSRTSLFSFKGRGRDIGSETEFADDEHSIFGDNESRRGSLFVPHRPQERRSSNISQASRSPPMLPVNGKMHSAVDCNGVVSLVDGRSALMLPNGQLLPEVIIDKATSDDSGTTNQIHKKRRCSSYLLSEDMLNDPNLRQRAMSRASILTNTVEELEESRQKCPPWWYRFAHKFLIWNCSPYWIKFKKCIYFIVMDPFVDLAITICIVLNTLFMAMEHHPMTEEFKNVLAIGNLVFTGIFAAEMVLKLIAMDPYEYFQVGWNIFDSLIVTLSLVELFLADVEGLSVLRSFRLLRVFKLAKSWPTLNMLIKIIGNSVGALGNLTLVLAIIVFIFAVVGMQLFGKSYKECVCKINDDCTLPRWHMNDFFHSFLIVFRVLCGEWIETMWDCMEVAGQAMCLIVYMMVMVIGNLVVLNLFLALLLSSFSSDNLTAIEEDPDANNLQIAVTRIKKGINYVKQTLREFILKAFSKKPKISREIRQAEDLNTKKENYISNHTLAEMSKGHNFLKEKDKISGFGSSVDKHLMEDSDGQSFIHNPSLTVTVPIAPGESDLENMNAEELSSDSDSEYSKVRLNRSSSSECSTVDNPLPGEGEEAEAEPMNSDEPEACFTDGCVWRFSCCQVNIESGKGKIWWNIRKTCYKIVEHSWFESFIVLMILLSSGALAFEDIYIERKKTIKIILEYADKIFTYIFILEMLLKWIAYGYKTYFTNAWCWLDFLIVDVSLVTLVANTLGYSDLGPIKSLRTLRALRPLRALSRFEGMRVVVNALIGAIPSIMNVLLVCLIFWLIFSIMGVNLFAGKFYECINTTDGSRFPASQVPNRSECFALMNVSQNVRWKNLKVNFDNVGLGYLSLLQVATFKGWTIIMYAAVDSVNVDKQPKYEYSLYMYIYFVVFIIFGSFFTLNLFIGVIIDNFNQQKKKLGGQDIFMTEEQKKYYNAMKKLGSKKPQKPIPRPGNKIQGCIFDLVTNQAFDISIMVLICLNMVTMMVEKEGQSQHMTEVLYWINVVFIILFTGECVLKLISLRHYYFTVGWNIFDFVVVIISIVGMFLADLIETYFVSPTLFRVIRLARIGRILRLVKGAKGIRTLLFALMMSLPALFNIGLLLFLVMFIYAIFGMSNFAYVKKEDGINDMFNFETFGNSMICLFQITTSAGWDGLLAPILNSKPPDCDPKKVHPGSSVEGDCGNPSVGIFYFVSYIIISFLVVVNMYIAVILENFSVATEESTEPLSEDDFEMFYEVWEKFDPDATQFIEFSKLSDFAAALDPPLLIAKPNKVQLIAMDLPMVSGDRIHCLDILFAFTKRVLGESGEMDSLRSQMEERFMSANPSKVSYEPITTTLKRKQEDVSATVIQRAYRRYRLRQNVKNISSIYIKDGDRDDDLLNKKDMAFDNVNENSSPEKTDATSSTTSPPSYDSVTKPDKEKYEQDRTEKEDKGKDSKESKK

solubility [3]	CLint [4]	CLint [5]	IC50 [6]	CLH [5]	Structure (SMILES)	IC50 [1]	IC50 [2]
2 µM (≈ 0.823 µg/mL)	–	–	–	–	Cc1nn(-c2ccccc2)nc1C(=O)N[C@@H]1COc2cccc(-c3ccncc3)c2C1	3.98 µM	> 31.6 µM
6.5 µM (≈ 2.89 µg/mL)	< 10 µL/min/mg	< 10 µL/min/mg	–	–	Cc1ncc(-c2cccc3c2C[C@H](NC(=O)c2ccc(OCC(F)(F)F)nc2)CO3)cn1	10 µM	5.01 µM
145 µM (≈ 68.8 µg/mL)	< 10 µL/min/mg	< 10 µL/min/mg	0.251 µM	–	COc1ncc(-c2cccc3c2C[C@H](NC(=O)c2ccc(COCC(F)(F)F)nc2)CO3)cn1	15.8 µM	10 µM
1 µM (≈ 0.424 µg/mL)	82 µL/min/mg	361 µL/min/mg	1 µM	–	CCCCOc1ccc(C(=O)N[C@@H]2COc3cccc(N4CCN(C)CC4)c3C2)cc1	6.31 µM	> 6.31 µM
2 µM (≈ 0.829 µg/mL)	–	78 µL/min/mg	1 µM	–	O=C(N[C@@H]1COc2cccc(-c3ccncc3)c2C1)c1ccc(OC(F)(F)F)cc1	2.51 µM	3.98 µM
< 1 µM	< 10 µL/min/mg	< 10 µL/min/mg	–	–	COc1ncc(-c2cccc3c2C[C@H](NC(=O)c2ccc(OCC(F)(F)F)nc2)CO3)cn1	–	6.31 µM
–	21 µL/min/mg	16 µL/min/mg	> 10 µM	–	COc1cnc(-c2cccc3c2C[C@@H](NC(=O)c2ccc(COCC(F)(F)F)nc2)CO3)cn1	–	–
4 µM (≈ 1.84 µg/mL)	9 µL/min/mg	–	0.158 µM	Stable	Cc1ccc(-n2nc(C)c(C(=O)N[C@@H]3COc4cccc(N5CCN(C)CC5)c4C3)n2)c(C)c1	–	2.51 µM
393 µM (≈ 154 µg/mL)	–	–	–	–	Cc1nn(CC(C)C)nc1C(=O)N[C@@H]1COc2cccc(-c3cccnc3)c2C1	–	> 31.6 µM
379 µM (≈ 176 µg/mL)	< 10 µL/min/mg	< 10 µL/min/mg	0.631 µM	–	CN1CCN(c2cccc3c2C[C@H](NC(=O)c2ccc(OCCC(F)(F)F)nc2)CO3)CC1	12.6 µM	5.01 µM
23 µM (≈ 10.2 µg/mL)	38 µL/min/mg	318 µL/min/mg	–	–	O=C(N[C@@H]1COc2cccc(-c3cncnc3)c2C1)c1ccc(OCCC(F)(F)F)nc1	–	3.98 µM
5 µM (≈ 2.07 µg/mL)	–	–	–	–	O=C(N[C@@H]1COc2cccc(-c3cccnc3)c2C1)c1ccc(OC(F)(F)F)cc1	–	3.16 µM
18 µM (≈ 9.32 µg/mL)	< 10 µL/min/mg	12 µL/min/mg	0.794 µM	–	CC(O)c1ccc(-c2cccc3c2C[C@H](NC(=O)c2ccc(OCCOCC(F)(F)F)nc2)CO3)cn1 (stereo partly specified)	–	10 µM
82 µM (≈ 37.6 µg/mL)	< 10 µL/min/mg	< 10 µL/min/mg	0.501 µM	–	Cc1cnc(-c2cccc3c2C[C@H](NC(=O)c2ccc(COCC(F)(F)F)nc2)CO3)cn1	–	20 µM
9 µM (≈ 3.86 µg/mL)	77 µL/min/mg	59 µL/min/mg	–	–	O=C(N[C@@H]1COc2cccc(-c3ccncc3)c2C1)c1ccc(OCC(F)(F)F)nc1	6.31 µM	3.16 µM
29 µM (≈ 12.5 µg/mL)	64 µL/min/mg	161 µL/min/mg	–	–	O=C(N[C@@H]1COc2cccc(-c3cccnc3)c2C1)c1ccc(OCC(F)(F)F)nc1	–	3.16 µM
1.1 µM (≈ 0.525 µg/mL)	10 µL/min/mg	19 µL/min/mg	–	–	COc1ncc(-c2cccc3c2C[C@H](NC(=O)c2ccc(OCC(F)(F)F)nc2)CO3)cc1F	–	3.98 µM
3 µM (≈ 1.42 µg/mL)	< 10 µL/min/mg	< 10 µL/min/mg	–	–	COc1ncc(-c2cccc3c2C[C@H](NC(=O)c2ccc(OCCC(F)(F)F)nc2)CO3)cn1	–	3.98 µM
306 µM (≈ 120 µg/mL)	–	–	25.1 µM	–	COCCn1nc(C)c(C(=O)N[C@@H]2COc3cccc(-c4ccncc4)c3C2)n1	–	> 31.6 µM
18 µM (≈ 9.32 µg/mL)	–	–	0.794 µM	–	Cc1cc(-c2cccc3c2C[C@H](NC(=O)c2ccc(OCCOCC(F)(F)F)nc2)CO3)cnc1CO	–	5.01 µM
396 µM (≈ 156 µg/mL)	–	–	–	–	COCCn1nc(C)c(C(=O)N[C@@H]2COc3cccc(-c4cccnc4)c3C2)n1	–	> 31.6 µM
